The EternaBench riboswitch data

Test system: MS2 coat protein
Assay: apparent Kd, MS2 coat protein; higher = weaker binding; RNA-MaP array
Outline: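 Apparent Kd is the median of per-cluster binding-curve fits for designed RNAs transcribed from sequenced DNA templates on an Illumina sequencing chip. The RNAs were incubated at room temperature with fluorescently labeled MS2 coat protein at 1.5 nM to 3 μM, with or without input ligand, and designs measured on fewer than 10 clusters were excluded.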

[1] = designed as: OFF switch for flavin mononucleotide, no ligand
[2] = ligand present: flavin mononucleotide, designed as: OFF switch for flavin mononucleotide
[3] = designed as: ON switch for tryptophan, no ligand
[4] = ligand present: tryptophan, designed as: ON switch for tryptophan
[5] = designed as: ON switch for theophylline, no ligand
[6] = ligand present: theophylline, designed as: ON switch for theophylline
[7] = designed as: ON switch for flavin mononucleotide, no ligand
[8] = ligand present: flavin mononucleotide, designed as: ON switch for flavin mononucleotide

CAUCCUCUUUGACAUGAGGAUCACCCAUGUAUUGCAGUGACCAGAAGGCGUUCCCACAAAGUGGACGAGGAUAUGGAAAAGCCG
apparent Kd [1]: 193 nM
apparent Kd [2]: 184 nM

GUCGUCACAGGAUAUACAUGAGGAUCACCCAUGUUCCCGUGUAAAUGGGUUGUGUUAGGUAGAAGGGUGCACGC
apparent Kd [1]: 17.4 nM
apparent Kd [2]: 27.8 nM

AAGGACAUGAGGAUCACCCAUGUAGAGGAGCGAGGACCGGUACGGCCGCCACUCGGUGACAUUCGAUAAUGCCGAAUAAGACAUC
apparent Kd [3]: 23.6 nM
apparent Kd [4]: 22.6 nM

UUAGGGCGGUAGAAGGAGGAUUACAUGAGGAUCACCCAUGUGGCAGGAGGCGAGGCUCAGUUACCCUAGGAUAUACAUCAGGUU
apparent Kd [1]: 24.9 nM
apparent Kd [2]: 21.5 nM

UCUUGAGGCUAGGAUAUCAUACAUAAAAGCAACUGAGAAGGAGCCACAUGAGGAUCACCCAUGUAUCCGUUAUG
apparent Kd [1]: 16.5 nM
apparent Kd [2]: 71.6 nM

GGGCAACAUGAGGAUCACCCAUGUCGUCAUGGGUUCAAUCGGAGAAGGAACGGAGUGAUAUCCAGUUAGGAUAUCCGCUACACU
apparent Kd [1]: 44.6 nM
apparent Kd [2]: 44 nM

AAUAAGAGCUCGGAUACCAGCGAAAACAGGCACAUGAGGAUCACCCAUGUUAACGCACUGCGCCCUUGGCAGCCGCACGUGUGUC
apparent Kd [5]: 25.1 nM
apparent Kd [6]: 12 nM

CACUGACAUGAGGAUCACCCAUGUAUGCUCGACCAAGGAUAUUGAUCAGACAAGCAUACGCAAGAAGGUGGUGAGA
apparent Kd [7]: 222 nM
apparent Kd [8]: 105 nM

CCGCUUGCAGGAUAUACAUGAGGAUCACCCAUGUUAAGAGAACAGUAACAAAGCAUUUGUAGAAGGGCAAUACG
apparent Kd [1]: 9.81 nM
apparent Kd [2]: 9.19 nM

UUUUUAGGACAAGGAUAUUGAAUCGCACAUGAGGAUCACCCAUGUCCUCUGCAUACAGCGGACUUCAAGAAGGUGUCGACCAAU
apparent Kd [7]: 971 nM
apparent Kd [8]: 832 nM

GGACAUGAGGAUCACCCAUGUGGGAUCCACUACGGUCACGCUAGAAGGGAUGUGGGUGGCCGAUAUCAGGAUAUAGCAGUUUAG
apparent Kd [1]: 381 nM
apparent Kd [2]: 189 nM

CUGAAAGUAGAGGAUAUGUGAAUAGCAGCGAUGACAGAAGGCUACACAUGAGGAUCACCCAUGUAAUCCCGUGC
apparent Kd [1]: 20.4 nM
apparent Kd [2]: 28.1 nM

GAUCCACAUGAGGAUCACCCAUGUGAGGAUACCAGUACCAGAUCCUACCCUUGGCAGCCUAACCUUCAUUCAACACGAAUAAGAA
apparent Kd [5]: 12.4 nM
apparent Kd [6]: 14.3 nM

AAGACGAAGAAGAAGGGCAUACAUGAGGAUCACCCAUGUGAAAAUGUGCUGAAAGAACAUAAAUUGCAGGAUAUUCACACAAGU
apparent Kd [7]: 11.2 nM
apparent Kd [8]: 6.42 nM

AGUACCAAUGAGGAUACCAGAGUGCGACGCCGAAACCUUGACAUGAGGAUCACCCAUGUACUCCCUUGGCAGCCUGUACUUGCCA
apparent Kd (designed as: OFF switch for theophylline, no ligand): 35.9 nM
apparent Kd (ligand present: theophylline, designed as: OFF switch for theophylline): 82.6 nM

GAGAGAUAAGGAUAUCCACAACGGGACAUGAGGAUCACCCAUGUACCCUCAUUCCUCGCAGGAGAAGGUAUCAUGU
apparent Kd [1]: 22.4 nM
apparent Kd [2]: 44.3 nM

UACGAGUAAGGAUAUACACUGACCCAAAGAGUACAGAAAAUGUAGAAGGUACAUGAGGAUCACCCAUGUAGGUG
apparent Kd [1]: 85.2 nM
apparent Kd [2]: 94.3 nM

UAGGUGCUCUAAGGAUAUUAUACAUGAGGAUCACCCAUGUGGCGACCAAGGGUAGAAGAGGAACUUAAGAAGGUAGAUGUAUAG
apparent Kd [1]: 43.2 nM
apparent Kd [2]: 34 nM

GCUACACAUGAGGAUCACCCAUGUCAGGUCACUGAAGGAUAUAUUACUUAAUCCUGGGUCAUAGAAGGUCAAUUGC
apparent Kd [7]: 31.4 nM
apparent Kd [8]: 21.9 nM

GACAUGAGGAUCACCCAUGUGAAGCAUGGUGGGCGCUCGUCCUAGGAUAUCUGCAAGUAGCUAGGAGAGAAGGAGGUAGCCAAA
apparent Kd [1]: 76.3 nM
apparent Kd [2]: 57.6 nM

GAUGUCAAACAGAAGGAAGACUUGUACAAGGACUUAGGAUAUGUACAUGAGGAUCACCCAUGUGACUAAUGCGGGCCAUAUGAC
apparent Kd [1]: 15.1 nM
apparent Kd [2]: 16.9 nM

ACAUGAGGAUCACCCAUGUCUCGGGUGCCGGUUUUUACCUAGAGAAGGUGCGCAACGCUGUCACGCAAGGAUAUCUCACGAACA
apparent Kd [1]: 231 nM
apparent Kd [2]: 184 nM

GGGCCCUUCUCAUAGGAUAUACUUUAUACCACAUGAGGAUCACCCAUGUAAACAUAAUUAAGAAAGUAGAAGGAUGACGAAAAUCG
apparent Kd [7]: 10.4 nM
apparent Kd [8]: 8.98 nM

CCUCGUAAUGAGGAUAUUAGGAAUUCUGGUCCAUAAGAAGGCAUGACAUGAGGAUCACCCAUGUAGCGGAUGGG
apparent Kd [1]: 102 nM
apparent Kd [2]: 145 nM

GGGAGAAAUGGAGGAUAUAUUAAAGCACAGCUGACAUGAGGAUCACCCAUGUGAAUUAAAGAUGCAUAGAAGGCCAAACUACAA
apparent Kd [7]: 17.3 nM
apparent Kd [8]: 11.8 nM

UUUGAGGCAGGAUAUAACAUCUUUGACAUGAGGAUCACCCAUGUGGUGUCCCGGUUUUAAUUAGAAGGGCCAGGCU
apparent Kd [1]: 692 nM
apparent Kd [2]: 727 nM

GCUGCUCAUCAAAACUGGACAUGAGGAUCACCCAUGUCUUUGCAGGAUAUUGAUCGUCAGUACAUCAAGAAGGGCACGCGGCAA
apparent Kd [7]: 12.9 nM
apparent Kd [8]: 9.89 nM

GUACCACUCAAGAAGGACCUAGUUCACUAACCUGUGACAUGAGGAUCACCCAUGUGGCUAUUGCGGUAGGAUAUUGAAGACCGG
apparent Kd [7]: 157 nM
apparent Kd [8]: 69.1 nM

UUAGUGGAACGGAAGGAUAUGAGCCACCCUACAUGAGGAUCACCCAUGUGAGCGUUGGCAGCGCAUCAGAAGGUCCUCCUACGAGU
apparent Kd [7]: 6.63 nM
apparent Kd [8]: 5.9 nM

UCACACGUUGUAGGAUAUGUCACGCAUAGAACAUGAGGAUCACCCAUGUAUCCCUGUCAUGCCAGACAGAAGGACACUAACGCG
apparent Kd [1]: 55.5 nM
apparent Kd [2]: 129 nM

CACUACAUGAGGAUCACCCAUGUCUUCCGACGAGGACCGGUACGGCCGCCACUCGAACCUCCAACUAAUACCUCAACCGUCUGAU
apparent Kd [3]: 80.5 nM
apparent Kd [4]: 54.6 nM

GUUGACGAGUCAGGAUAUGAUUAGUGGGAGAAACAGCAACUCACAUGAGGAUCACCCAUGUAUGUUCAGAAGGGACGCCGAUCA
apparent Kd [1]: 63.9 nM
apparent Kd [2]: 183 nM

CAGACGUAGAUUACAUGAGGAUCACCCAUGUCAUACCAGAUCAGAAGGGUUCUAGAGCGUACUCAACAGGAUAUGAUAAGUCCC
apparent Kd [7]: 18.3 nM
apparent Kd [8]: 16.5 nM

UCGUCAUUGAACAGCACAUGAGGAUCACCCAUGUUUAGAUCUAGAAGGCCUUUCUCGAAGACCCAGGAGGAUAUAGUGAAGUGG
apparent Kd [1]: 21.8 nM
apparent Kd [2]: 18.7 nM

GGAUUUGAUCCAGGAUAUUAACAAUCCUCAGAUCAAAAUACAUGAGGAUCACCCAUGUACUCAAAUAAGAAGGGGAUGGCGGCC
apparent Kd [1]: 25.7 nM
apparent Kd [2]: 20.5 nM

GGUACUCUGUACUAACAUGAGGAUCACCCAUGUAGGCAAACUCAGGAUAUAUUGAACACACCUAGAUAGAAGGGAGUUCGUGAU
apparent Kd [7]: 11.2 nM
apparent Kd [8]: 9.66 nM

GUCAUGUUAGGAUAUACACGUACCCGCCGACAGCCAGCAAUGUAGAAGGAACAUGAGGAUCACCCAUGUCGUGG
apparent Kd [1]: 15.2 nM
apparent Kd [2]: 31.5 nM

CUCUCGCAAGGAUAUACACAGUGGAAUAUCAUAAGGUGAACACAUGAGGAUCACCCAUGUAGAAGGUGCAUAAG
apparent Kd [2]: 38.5 nM

UUGAGAGGACAGAAGGUUGGGCUCUUGAUCUACGCGCGCGACAUGAGGAUCACCCAUGUGCUUCCAAAGGAUAUGUCACUCGCA
apparent Kd [7]: 138 nM
apparent Kd [8]: 44.8 nM

CCUUAACAUGAGGAUCACCCAUGUCUGGAUACCAGAUACAGAUAAAUCCCUUGGCAGCCAAAAUAUGAAAGAAAUAAAAUAAGAA
apparent Kd [5]: 41.3 nM
apparent Kd [6]: 48.9 nM

UAUUUGUUGAAGAAGGAGCGUACAUGAGGAUCACCCAUGUCCAACGUCUACGCGGGUUAUGUUAGCUAGGAUAUUCCGAAAUGG
apparent Kd [1]: 28.3 nM
apparent Kd [2]: 22.1 nM

GCACCUAGGUCAGGAUAUCAAAAUGUCAUACAUGAGGAUCACCCAUGUGUCGUUAAGUAACACUGUGAGAAGGGACAACUUGAA
apparent Kd [1]: 10.3 nM
apparent Kd [2]: 8.82 nM

GCAAAUGCUGAGAAGGUGAUGAAUAACUCCUCGAUGUAACUUGACAUGAGGAUCACCCAUGUCAUCAAGGAUAUCAAAGUGAAC
apparent Kd [1]: 9.54 nM
apparent Kd [2]: 16.2 nM

AUAUGUUGAGGAUAUACAUGAGGAUCACCCAUGUAAUAUGAACGGAAUGAUUUAAGGAGUAGAAGGCAACACCA
apparent Kd [1]: 12.8 nM
apparent Kd [2]: 24.4 nM

UGACUGGUCGGAGGAUAUGGCAACACGUUUUCGCCAGAAGGCCGACAUGAGGAUCACCCAUGUGGGACACUAGGGCGACUUCCU
apparent Kd [1]: 166 nM
apparent Kd [2]: 35.8 nM

GACAGGACGACAUGAGGAUCACCCAUGUGUUAGCGUGGAUAGCAGGAUAUAUUAUUUAGACUCGGAUAGAAGGGCUCGGACCUA
apparent Kd [1]: 18.3 nM
apparent Kd [2]: 14.5 nM

AAUACAAAACAUGAGGAUCACCCAUGUCCCGAGACUAAACUAAGAAGGUGACCAACCAAAAGGGUCAAGGAUAUUAGGAUCUAU
apparent Kd [7]: 28.9 nM
apparent Kd [8]: 13.4 nM

AGGAGACGCAAGGAGGAUAUUCAUAUGGUAACAUGAGGAUCACCCAUGUAGUUCUAGUUGGGACUGAAGAAGGCCUUGCUAGCGCA
apparent Kd [7]: 21.7 nM
apparent Kd [8]: 11.3 nM

UGCAGAGAUUGAGGAUAUGUAGUCGAACAUGAGGAUCACCCAUGUUUGGUCCUUCUACACACGGCACAGAAGGCAAGAAAGAGC
apparent Kd [1]: 15.1 nM
apparent Kd [2]: 24.3 nM

AGGAACGAAGGAUAUGAUGAAUAGUACAUGAGGAUCACCCAUGUGGCCACCUUAGACAUCUCAGAAGGACGAUACU
apparent Kd [1]: 33.6 nM
apparent Kd [2]: 25.1 nM

CAAACAUUAUCAGGAUAUGUGCAAGAUCCGACAUGAGGAUCACCCAUGUUGCGGCAUCUCGGUUGACAGAAGGGAUCAUCGCCU
apparent Kd [7]: 11.2 nM
apparent Kd [8]: 10.1 nM

UAUGGCAACUUAGGAUAUCAAUGCAUCGAUUAUUGAGAAGGAAGAAACAUGAGGAUCACCCAUGUCUCUACAGGGAUAAGGACC
apparent Kd [1]: 7.38 nM
apparent Kd [2]: 7.98 nM

CCCUCCAGAACGGCCGCCACUAAAGGGUUGUGUGCGACUCCGGAACAUGAGGAUCACCCAUGUCUUAGGACCGGGUUCCCUUCUA
apparent Kd [3]: 62 nM
apparent Kd [4]: 56.5 nM

CAAUGAAACAUUCAGGAUAUGGUACAAGGAACAUGAGGAUCACCCAUGUCAAGAAAAGAAAAUCACCAGAAGGGAACAAGACAAAA
apparent Kd [7]: 41.5 nM
apparent Kd [8]: 32.3 nM
